Test system: MS2 coat protein
Test: apparent Kd, MS2 coat protein; higher = weaker binding; RNA-MaP array; FMN 200 µM where present
Method in brief: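 Stalled E. coli RNA polymerase transcribed each design on Illumina sequencing-chip clusters. The clusters were titrated with SNAP-549-labelled MS2 coat protein, starting at 0.7 or 1.5 nM and doubling up to 3 µM, first without ligand and then with constant ligand, in 100 mM Tris-HCl pH 7.5, 80 mM KCl, 4 mM MgCl2, BSA, DTT, yeast tRNA and Tween-20. Green signal was normalised to red-channel RNA signal and to the control-cluster median Fmax. The apparent Kd is the median of filtered binding-curve fits made for each cluster.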

[1] = designed as: ON switch for flavin mononucleotide, no ligand
[2] = ligand present: flavin mononucleotide, designed as: ON switch for flavin mononucleotide
[3] = designed as: OFF switch for flavin mononucleotide, no ligand
[4] = ligand present: flavin mononucleotide, designed as: OFF switch for flavin mononucleotide

| Sequence | apparent Kd [1] [nM] | apparent Kd [2] [nM] | apparent Kd [3] [nM] | apparent Kd [4] [nM] |
| --- | --- | --- | --- | --- |
| GAAGCACGCAUUAACAUGAGGAUCACCCAUGUGAAAACACGUGAGGAUAUCGAUCUGAAGAAGAUCGAGAAGGCACCGUGCUAA | 5.53 | 5.11 | – | – |
| GAAGCCUGAGAGAAGGGCCACAUGAGGAUCACCCAUGUGUGCUCUCCUGUGGCAGGAUAUCUAUGGGCUGACUGGCUAAUCCAU | – | – | 6.84 | 4.6 |
| GAAGUUCUCCAGAAGGCACAUGAGGAUCACCCAUGUAAAAGAGCCUUAAUGUGAGGAUAUGGAAGCUGCUUCAUAGAUGACAUA | – | – | 6.61 | 26.5 |
| GAAUAAUUGAUCCAAUAUAACAACAUGAGGAUCACCCAUGUGCAGGAUAUCGUGUGUGUUAUAUACGAGAAGGGCAAGAACUGU | – | – | 729 | 594 |
| GAAUACCUAGGAUAUACAUGAGGAUCACCCAUGUCAGUAGACUGGGUAAAGUCUCUCAGUAGAAGGAGGACCCG | – | – | 109 | 97.8 |
| GAAUACCUAGGAUAUACAUGAGGAUCACCCAUGUUAAUAUUUGCAUAUUCAUCCUCUGGUAGAAGGAGGAAACU | – | – | 16.1 | 14.6 |
| GAAUAGAAAGAUUAAUAUGAUUACAUGAGGAUCACCCAUGUAUAGGAUAUCGACGUCAAUGACGUCGAGAAGGAUACAUAAUAA | – | – | 14.5 | 26.1 |
| GAAUAGGCAGGAUAUACAUGAGGAUCACCCAUGUGCUUGCGAUCGGCAAGCGAACAACGUAGAAGGGCCUUAAC | – | – | 16.2 | 37.3 |
| GAAUAGGCAGGAUAUACAUGAGGAUCACCCAUGUGCUUGCGCUAGGCACGUGAACAACGUAGAAGGGCCUAGAC | – | – | 14 | 22.8 |
| GAAUUCGCAUGAGGAUAUGCACUCAUUUCAUGUGCAGAAGGUAUAUCAUUAGACAUGAGGAUCACCCAUGUAUUGGUCAAUAAC | 17.8 | 14.8 | – | – |
| GACAAACAUGAGGAUCACCCAUGUUCAAACGAACAAGGAUAUGUGUGGAAACCGUACUAUACAGAAGGUGUCUGUC | 36.5 | 37.7 | – | – |
| GACAAGUGAGGAUAUCUGAUGUCUAACUUCGGUUAGACAUCAGAGAAGGCACAUGAGGAUCACCCAUGUCUGUC | – | – | 30.7 | 20.8 |
| GACAGACAUGAGGAUCACCCAUGUGAAAACGUACAAGGAUAUGUGUGGAAACCGUACUAUACAGAAGGUGUCUGUC | 94.5 | 87 | – | – |
| GACAGCGACACAGGAUAUGUCAAUUUUACAUGAGGAUCACCCAUGUCCGAAGCAGAAGGGUGAUCGCGCGCAAACUAAGCCAUG | 80.5 | 70.5 | – | – |
| GACAUCGCAGGAUAUUAUUGUUUGUACAUGAGGAUCACCCAUGUUAAUUGGGUUAAUGUUUAAGAAGGGCGGUGUC | – | – | 642 | 557 |
| GACAUGAGGAUCACCCAUGUCCAACCAGAAGGCCAGGAAUCGGACCCGUGUAUCGGGUUCGAGAUGGAGGAUAUGGGCGCCGAA | 78.2 | 34.1 | – | – |
| GACGUUGGAGGAUAUACACGAGUGCUCAGUUGGCCCGGUCGACAUGAGGAUCACCCAUGUAGAAGGCCGACACU | – | – | 17.6 | 22.8 |
| GACUGCAGAGGAUAUACAUGAGGAUCACCCAUGUGAGAUGCCUGACAGGUGUUGCUGAGUAGAAGGCUGCACUG | – | – | 14.1 | 21 |
| GACUGCCGAGGAUAUACAUGAGGAUCACCCAUGUGCUUCAGCAUCGAAAGAUGCAUGGGUAGAAGGCGGUAGUC | – | – | 27.4 | 72 |

| Sequence | apparent Kd [1] [nM] | apparent Kd [2] [nM] | apparent Kd [3] [nM] | apparent Kd [4] [nM] |
| --- | --- | --- | --- | --- |
| GACUUGCGCACAGGAUAUCCACGGAGCGGACGUGGAGAAGGGUGACAUGAGGAUCACCCAUGUACGUAAGUCUGGAUCACUUCC | 49.9 | 37.9 | – | – |
| GAGAAGAGGGAAGGAUAUACAUGAGGAUCACCCAUGUAGAUAGGUAUAAUAGGUUGUUGUAGUAUGUAGAAGGUCCGGUUUGUU | – | – | 18.9 | 22.5 |
| GAGACGUCAGGAUAUCUGAUGUCUAACUUCGGUUAGACAUCAGAGAAGGGACAUGAGGAUCACCCAUGUCUCAG | – | – | 15.9 | 13.9 |
| GAGAUGACAGUCAGGAUAUCUGUAGGGCGGACUUAAGAGAAGGGACAUGAGGAUCACCCAUGUGUGAUUGGUUU | – | – | 266 | 347 |
| GAGCGAAAGCUCAAUGUCGAUAGCAGAAGGACACAUGAUAACAUGAAAACAUGAGGAUCACCCAUGUAGGAUAUGCUAUCGACU | – | – | 8.57 | 13.9 |
| GAGCGAAAGCUCAAUGUCGAUAGCAGAAGGACAUGAAAACGUGAAAACACAUGAGGAUCACCCAUGUAGGAUAUGCUAUCGACU | – | – | 57.1 | 745 |
| GAGCGCUGUCGAGAGGAUAUGCGGUGAUGGACAUGAGGAUCACCCAUGUUAGCGAUAGCAUUACGGUAGAAGGCUCUACAGCUGC | 33.4 | 15.4 | – | – |
| GAGGAUAGAGGAUAUGCAUAGAUACGGAUUCGUGUAGUACUACAUGAGGAUCACCCAUGUAGAAGGCUGUCCAG | – | – | 12.7 | 22 |
| GAGUCUCUAUUAGAACCGAUACGAACAUGAGGAUCACCCAUGUAGGAUAUGCUAAAAGUUGUGUUGCAGAAGGACAUUUAUCGC | – | – | 11.1 | 10.9 |
| GAGUGACAUGAGGAUCACCCAUGUAAGGAUAUACGGUUGGUAGAGAGAGGGCUAAAGGGUAGAAGGUACGAAGG | – | – | 76.7 | 48.7 |
| GAGUGACAUGAGGAUCACCCAUGUGAGGAUAUCGGACGGACCAAAUUAACAUCCGCCGCGAGAAGGCACAUCGG | – | – | 78.7 | 24.5 |
| GAGUGCUUAGGAUAUACAUGAGGAUCACCCAUGUGCUUCAGCUAGGAGACUAGCAUUGGUAGAAGGAAGUACUC | – | – | 14.5 | 48.6 |
| GAGUGGAAGGCCGCUACAUGAGGAUCACCCAUGUGCUAAGCACAGGAUAUCGCGCGGACCCGGCGCGAGAAGGGUGACGGCCUG | 463 | 268 | – | – |
| GAGUGGAAGGCCGCUACAUGAGGAUCACCCAUGUGCUAAGCACAGGAUAUCGCGCUGGCCCGGCGCGAGAAGGGUGACGGCCUU | 737 | 283 | – | – |
| GAGUGGAGGAGAGGAUAUACAAUGAUAAUCACUGUAGAAGGUUCUAACAUGAGGAUCACCCAUGUAGGACUAUUCCUGAGAGUU | 12.8 | 10.3 | – | – |
| GAGUGGUGGAGAGGAUAUGCAUUGUUAUUCACUGUAGAAGGUUCUAACAUGAGGAUCACCCAUGUAGGACUAUUCCUGUGUUUU | 13.5 | 11.1 | – | – |
| GAGUUACAUGAGGAUCACCCAUGUUGUUGUGGAUAAGGAUAUAUGGUAGGAAGAGGAAUGAUAGAAGGUAUUAGGG | 46.2 | 40 | – | – |
| GAGUUAGAGGGAGGAUAUUGAGAUAGGACACUACGAGAAGGCUUAUAAUAGAUAAACAUGAGGAUCACCCAUGUCAUGUAAUGG | – | – | 48.7 | 29.1 |
| GAGUUUAAGUUUGUCACUUAGAGAGAGGAUAUGGAAAACUUGACAUGAGGAUCACCCAUGUAUAAUCAGAAGGCUCGAGUACGA | 12.1 | 7.33 | – | – |

| Sequence | apparent Kd [1] [nM] | apparent Kd [2] [nM] | apparent Kd [3] [nM] | apparent Kd [4] [nM] |
| --- | --- | --- | --- | --- |
| GAUACACAUGAGGAUCACCCAUGUGAGGAUAUGCGUACGUUGUCCGUAGGCGACGUGCGCAGAAGGCGCGAGGU | – | – | 41.4 | 36.2 |
| GAUACGUCAGGAUAUCUGAUGUCUAACUUCGGUUAGACAUCAGAGAAGGGACAUGAGGAUCACCCAUGUAUCAA | – | – | 42.6 | 56.7 |
| GAUAGGAUGUGAGGAUAUGCUGAGGAUACUUCAGCAGAAGGCACAUGAGGAUCACCCAUGUACACUUAUCAUAAAUACCCUAUC | – | – | 13 | 17.9 |
| GAUCCGUCUGUUAGGAUAUGCUUUGGGCUUCCGCAGUAGAAGGAACAUGAGGAUCACCCAUGUCCGAUGCCGUC | – | – | 33.4 | 43 |
| GAUCGACAUGAGGAUCACCCAUGUCAGGAUAUCGUCACUGGAGCUUCGGCUCCAGUGACGAGAAGGGACAUAAU | – | – | 31.9 | 44.6 |
| GAUCGCCGUGUCAGGAUAUCUUGUGUACCCACGUUAGAGAAGGGACAUGAGGAUCACCCAUGUACCCUGGCUUU | – | – | 20.6 | 20.5 |
| GAUCUGACAGGAUAUACAUGAGGAUCACCCAUGUGCGAGCUAGCGAAAGCUAGCUCAGGUAGAAGGGUCAGAUC | – | – | 12 | 16.4 |
| GAUGACAUGAGGAUCACCCAUGUGAUGGUUUGAGGUGGUUACAGAAGGGACGUAUAGUGGUGUGGUCAGGAUAUGUAGAAUCCU | 125 | 50.9 | – | – |
| GAUGUUUGAGGAUAUACAUGAGGAUCACCCAUGUGUGUCCAUACGCGUGAGUCUUCGUGUAGAAGGCGGGCGUC | – | – | 14.1 | 15.5 |
| GAUUAACAUGAGGAUCACCCAUGUCGUAUUAUGGGAGGAUAUACGUGGACCGUAGUCCGCGUAGAAGGCCUAAUUG | 93.8 | 28.7 | – | – |
| GAUUAACAUGAGGAUCACCCAUGUGUGAAUAUGGGAGGAUAUACGUGGACCGUAGUCCGCGUAGAAGGCCUAAUUG | 279 | 46.1 | – | – |
| GAUUGACAUGAGGAUCACCCAUGUGAGGAUAUCGGCCGGACCUUGUUAGCUUCCACCGCGAGAAGGCACAUAGG | – | – | 30.9 | 41.6 |
| GCAAAGCCUGACAUGAGGAUCACCCAUGUUAGAUUGUUAUGUCAGGAUAUUGUCUAGCAACUAGACAAGAAGGGAUGCUCUGCC | 377 | 194 | – | – |
| GCAAUCGAGGGAGGAUAUUGUGAGAUGGUGACAUGAGGAUCACCCAUGUGACGAGAAGGCCCAGUGCGCCCGCUUAACUGCUGA | – | – | 37.4 | 210 |
| GCACAAAGGUGACACCGUGUCGCUCAGGAUAUACGUGACGGCCCUCGCACAUGAGGAUCACCCAUGUAGAAGGGAGUUAAACGG | – | – | 7.66 | 14.9 |
| GCACAUGAGGAUCACCCAUGUGGUCCAGAAGGCCAGAGGAUCUGCUUUUAGCAGGUCCCUCAAAUGGAGGAUAUGGAGGGUUCU | 261 | 44.7 | – | – |
| GCACAUGAGGAUCACCCAUGUGGUCCAGAAGGCCAGAGGGCUUGCUUUUCGCAGGCCUUUCAAAUGGAGGAUAUGGAGGGUUCU | 207 | 42.7 | – | – |
| GCACGAUCCUCAGGAUAUCACUGAAACAUGAGGAUCACCCAUGUGCGCAGAUGAGAAGGGAGGACUCCGUCUGACUAAAAGUUA | 113 | 9.95 | – | – |
